A selection: hits, their analogues and other compounds. The true share with any hit is near 1.9%.
PHOSPHO1 inh = blocks human PHOSPHO1 phosphatase activity; Q8TCT1; recombinant PHOSPHO1, absorbance phosphatase assay; inhibition, % at 13.3 µM; 290,000 tested, 1.1% active; in the data active = inhibition above about 60%
Target sequence (Q8TCT1 whole entry, looked up): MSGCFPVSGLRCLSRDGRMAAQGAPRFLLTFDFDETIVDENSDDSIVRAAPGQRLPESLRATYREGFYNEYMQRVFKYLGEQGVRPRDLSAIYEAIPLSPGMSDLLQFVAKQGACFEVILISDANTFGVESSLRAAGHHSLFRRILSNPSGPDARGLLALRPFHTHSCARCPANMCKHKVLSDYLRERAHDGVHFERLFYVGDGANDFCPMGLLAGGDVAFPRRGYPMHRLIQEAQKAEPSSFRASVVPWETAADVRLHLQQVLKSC
procasp7 counter = activates human procaspase-7, counter-screen for procaspase-3 activators; P55210; recombinant procaspase-7, Ac-DEVD-pNA absorbance 405 nm; D23A/D198A/D206A triple mutant, cannot self-cleave; scale: DMSO 0, 5 µM enzyme 100; 330,000 tested, 0.093% active; activation, % at 8.5 µM;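 active = percent activation above the screen-wide mean plus 3 SD, cut at about 25% in these data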
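Assay system: Uncleavable procaspase-7 mutant enzyme; Input: 2 µM procaspase-7 mutant as dispensed; Also added: DEVD-pNA substrate; Medium: Zinc-free HEPES pH 7.4 with 300 mM NaCl, 0.01% Triton X-100; Timing: 1 h compound preincubation, 2 h substrate cleavage, 25 °C; Measured by: Epi-absorbance of released pNA at 405 nm, two timepoints.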
UBC13 inh = blocks human UBC13 polyubiquitin chain formation; inhibition, % at 20 µM; 330,000 tested, 0.47% active; TR-FRET; P61088; in the data active = inhibition above about 45%, passing the limit was not always enough
Target sequence (P61088 whole entry, looked up): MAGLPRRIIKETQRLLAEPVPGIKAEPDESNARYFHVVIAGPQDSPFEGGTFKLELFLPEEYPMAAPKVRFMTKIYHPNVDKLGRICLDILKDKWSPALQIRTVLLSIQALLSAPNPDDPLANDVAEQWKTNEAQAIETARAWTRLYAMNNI
proCasp3 act = activates human procaspase-3 | P42574 | recombinant procaspase-3 D3A, Ac-DEVD-pNA absorbance 405 nm | activation, % at 8.5 µM | 330,000 tested, 0.11% active;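 active = activation above the mean of all tested compounds plus 3 SD, cut at about 21% in these data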;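 note: 0% = DMSO alone and 100% = DMSO wells spiked with extra 5 µM PC-3 D3A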
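Assay system: Autoprocessing-dead procaspase-3 D3A mutant enzyme; also added: Ac-DEVD-pNA; doses: one concentration, 8.5 µM nominal, 0.8% DMSO; times: 1 h compound preincubation, 2 h substrate hydrolysis at 25 °C; technique: 405 nm absorbance of p-nitroaniline, reads at 0 and 120 min; measure: % activation between DMSO and enzyme-spiked controls; repeats: single replicate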
IDE act = IDE (human) activation, cell-based; P14735; HEK cells, FAbeta-B cleavage, fluorescence polarization; 0% vehicle, 100% cell-free pure enzyme wells; activation, % at 5.96 µM; 340,000 tested, 0.073% active;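 active = activation above the mean of all tested compounds plus 3 SD, set per screening campaign, cut at about 17% in these data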
IDE cell inh = cellular human IDE inhibition. 320,000 tested, 0.41% active. inhibition, % at 5.59 µM. HEK cells, FAbetaB cleavage, fluorescence polarization. P14735;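 active = percent inhibition above the average of all tested compounds plus 3 SD, set per screening campaign, cut at about 16% in these data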;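 note: IDE supplied by intact live HEK cells; FP after avidin binding of uncleaved biotin substrate so inhibition keeps polarization high; 0% = DMSO wells and 100% = 60 µM reference IDE inhibitor Ii1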
Numbers without * were called inactive; ? = inconclusive; . = no result shown.

SMILES	PHOSPHO1 inh	procasp7 counter	UBC13 inh	proCasp3 act	IDE act	IDE cell inh
CCn1c(SCC(=O)Nc2cccc(OC)c2)nnc1-c1ccc(Cl)cc1	73.6*	7.1	-2.8	-6.0	-2.1	-5.4
COc1ccc(N=C2NC(=O)S/C2=C\c2ccc(N(C)C)cc2)cc1	15.9	-16.3	-219.7	6.2	-25.5	30.2*
COc1ccc(C(C(=O)NC(C)(C)C)N(C(=O)CCC(=O)Nc2cc(C)on2)c2c(C)cccc2C)cc1 (stereo unspecified)	35.0	5.4	-3.8	-4.8	2.9	0.5
COc1cc(OC)c(N(C)C(=O)c2cc3c(s2)-c2ccccc2S(=O)(=O)C3)cc1Cl	.	-5.8	-1.4	3.7	-1.0	0.6
CC(C)(O)[C@@H]1CC[C@@](C)(C2CC[C@]3(C)C2[C@H](O)CC2[C@@]4(C)CC[C@H](O)C(C)(C)C4[C@@H](O[C@H]4O[C@@H](CO)[C@H](O)[C@@H](O)[C@@H]4O[C@@H]4O[C@H](CO)[C@@H](O)[C@H](O)[C@H]4O)C[C@]23C)O1 (stereo in doubt)	.	8.3	12.6	-10.4	1.7	-0.7
COC(=O)c1ccc(CSc2n[nH]c(=S)s2)o1	102.0*	-24.4	-4.1	-23.5	3.5	5.5
CC(C)Oc1ccc(CC(=O)NNC(=S)Nc2ccccc2)cc1	15.9	-9.9	7.6	-0.9	0.1	1.7
CC(Sc1nc(N)c(NC(=O)c2ccc(Br)o2)c(=O)[nH]1)C(=O)O (stereo unspecified)	31.3	-11.0	8.2	0.8	5.0	-5.7
CC1CCCC2(C1)NC(=S)N(c1ccccc1)N2 (stereo unspecified)	57.2	-7.1	3.2	-11.1	-0.1	-3.1
Cc1nc(NC(=O)CN2CCCCC2)sc1C(=O)N(C)C	34.0	4.5	-0.4	-1.2	-2.7	0.8
O=C(N/N=C/c1c[nH]c2ccccc12)c1ccn(Cc2ccc(Cl)cc2Cl)n1	37.9	-0.1	-2.3	-0.9	-0.6	10.8
CCOC(=O)c1ccc2c(c1)nc(SCC(=O)c1cc3ccccc3o1)n2CC	89.9*	-18.3	-10.1	1.1	1.1	2.1
O=C1CCC(C(=O)N2CCCCO2)CN1Cc1cccc(F)c1 (stereo unspecified)	24.2	-0.8	4.4	4.4	4.7	-5.1
CCN(CC)C(=O)c1sc2nc(N3CCOCC3)c3c(c2c1N)CCCC3	80.4*	-13.5	?	-17.6	0.7	3.1
CN(C)S(=O)(=O)n1cc(/C=C(\NC(=O)c2ccccc2Cl)C(=O)NCCCN2CCOCC2)c2ccccc21	42.6	10.4	4.6	10.6	3.1	-5.0
O=C(Nc1nccs1)c1cccc(N2C(=O)c3cccc4c([N+](=O)[O-])ccc(c34)C2=O)c1	78.0*	-4.1	-43.4	0.4	-3.2	5.8
Nn1c(SCc2ccc(Br)cc2)nnc1-c1ccccn1	38.5	4.8	-3.9	4.3	1.2	10.1
Cc1ccc(N2CC(C(=O)Nc3nnc(SCCN4CCOCC4)s3)CC2=O)cc1 (stereo unspecified)	14.2	8.7	-3.4	-2.7	1.9	2.8
CNC[C@@H](C)NC[C@@H](Cc1ccccc1)NCCc1ccccc1	-0.5	2.3	6.4	3.0	-0.4	-0.7
O=C1C(Cc2ccccc2)Nc2ncnc(N3CCN(c4ccccc4)CC3)c2N1Cc1ccc(Cl)cc1 (stereo unspecified)	.	-2.1	-14.3	0.7	5.1	-2.2
CCC(C)[C@H](N)c1cn([C@@H](Cc2ccc(O)cc2)C(=O)N2CCNCC2)nn1 (stereo partly specified)	17.7	-9.6	5.8	4.5	5.5	1.9
COc1cc2cc3c(N)c(C(=O)NCc4ccco4)sc3nc2cc1OC	72.5*	-6.1	-46.5	-14.2	-9.3	9.8
CC1CC(C)(C)CC2(C1)NC(=S)N(c1ccccc1)N2 (stereo unspecified)	97.9*	-3.4	-0.1	-5.3	2.2	3.8
c1ccc2[nH]c(SN3CCOCC3)nc2c1	102.2*	.	.	.	.	.
Cc1cc(Br)ccc1NC(=O)CN(C)C(=O)C1=COCCO1	.	8.2	-14.8	8.9	3.5	-5.2
O=C(c1ccc(S(=O)(=O)N2CCCCCC2)cc1)N1CCC(CN2C(=O)c3cccc4cccc(c34)C2=O)CC1	1.7	9.2	45.9*	-1.4	10.7	-1.8
